Experimental data as given in ChEMBL document CHEMBL4765329, “Exploration of carbamide derived pyrimidine-thioindole conjugates as potential VEGFR-2 inhibitors with anti-angiogenesis effect” (Eur J Med Chem, 2020).
The source made the active and inactive calls. No cut-off for these calls is given here.

Legend:
HepG2 = assay: cells; settings: Homo sapiens, HepG2, 72 h
A549 = assay: cells; settings: Homo sapiens, A549, 72 h
MDA-MB-231 [1] = assay: cells; settings: Homo sapiens, MDA-MB-231, 72 h
PC-3 = assay: cells; settings: Homo sapiens, PC-3, 72 h
MDA-MB-231 [2] = assay: Induction of apoptosis in human MDA-MB-231 cells assessed as necrotic cells at 2.5 uM measured after 48 hrs by Annexin V-FITC/Propidium iodide stain based flow cytometry assay (reference value: 0.3%); assay type: functional
MDA-MB-231 [3] = assay: Antimigratory activity against human MDA-MB-231 cells assessed as inhibition of cell migration at 5 uM measured after 24 hrs by phase contrast microscope based wound healing assay; assay type: functional
Summary of the method: (§1)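 Confluent MDA-MB-231 monolayers (DMEM, 10% FBS) were scratched with a sterile pipette tip and then treated. Wound closure was imaged by phase contrast microscopy after 24 h and compared with untreated control.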

MDA-MB-231 [4] = assay: Induction of apoptosis in human MDA-MB-231 cells assessed as induction of morphological changes by measuring nuclear shrinkage and fragmentation in nucleus measured after 48 hrs by Hoechst stain based flourescence assay in relative to control; assay type: functional, cell-based; settings: dose 2.5-5 µM
Summary of the method: (§2)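 MDA-MB-231 cells were treated at 2.5 and 5 µM and stained with Hoechst. Nuclei were examined by fluorescence for chromatin condensation, nuclear shrinkage, and pyknotic or fragmented nuclei against untreated control.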

MDA-MB-231 [5] = assay: Induction of apoptosis in human MDA-MB-231 cells assessed as viable cells at 2.5 uM measured after 48 hrs by Annexin V-FITC/Propidium iodide stain based flow cytometry assay (reference value: 95.3%); assay type: functional; settings: read-out: Activity
MDA-MB-231 [6] = assay: Induction of apoptosis in human MDA-MB-231 cells assessed as induction of morphological changes by measuring chromatin condensation measured after 48 hrs by Hoechst stain based flourescence assay in relative to control; assay type: functional, cell-based; settings: dose 2.5-5 µM
Summary of the method: as §2

MDA-MB-231 [7] = assay: Induction of apoptosis in human MDA-MB-231 cells assessed as late apoptotic cells at 5 uM measured after 48 hrs by Annexin V-FITC/Propidium iodide stain based flow cytometry assay (reference value: 1.2%); assay type: functional
MDA-MB-231 [8] = assay: Induction of apoptosis in human MDA-MB-231 cells assessed as viable cells at 5 uM measured after 48 hrs by Annexin V-FITC/Propidium iodide stain based flow cytometry assay (reference value: 95.3%); assay type: functional; settings: read-out: Activity
MDA-MB-231 [9] = assay: Antimigratory activity against human MDA-MB-231 cells assessed as inhibition of cell migration at 2.5 uM measured after 24 hrs by phase contrast microscope based wound healing assay; assay type: functional
Summary of the method: as §1

MDA-MB-231 [10] = assay: Induction of apoptosis in human MDA-MB-231 cells assessed as necrotic cells at 5 uM measured after 48 hrs by Annexin V-FITC/Propidium iodide stain based flow cytometry assay (reference value: 0.3%); assay type: functional
MDA-MB-231 [11] = assay: Induction of mitochondrial membrane potential loss in human MDA-MB-231 cells assessed as generation of ROS at 5 uM measured after 48 hrs by carboxy […] stain based flow cytometry assay relative to control; assay type: functional, cell-based
Summary of the method: (§3)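 MDA-MB-231 cells were treated at several doses and stained with carboxy-H2DCFDA. ROS were read as green DCF fluorescence relative to untreated control.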

HUVEC [12] = assay: Antiangiogenic activity against human HUVEC cells assessed as inhibition of tube formation measured after 16 hrs by matrigel based tube formation assay; assay type: functional, cell-based; settings: dose 2.5-5 µM
Summary of the method: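 HUVECs were plated on Matrigel with 2.5 and 5 μM test agent, alongside a reference VEGFR-2 inhibitor. Tube networks were imaged, and quantification covered cell-covered area, tube length, branching points and total loops.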

MDA-MB-231 [13] = assay: Induction of apoptosis in human MDA-MB-231 cells assessed as early apoptotic cells at 2.5 uM measured after 48 hrs by Annexin V-FITC/Propidium iodide stain based flow cytometry assay (reference value: 3.2%); assay type: functional
MDA-MB-231 [14] = assay: Induction of apoptosis in human MDA-MB-231 cells assessed as early apoptotic cells at 5 uM measured after 48 hrs by Annexin V-FITC/Propidium iodide stain based flow cytometry assay (reference value: 3.2%); assay type: functional
MDA-MB-231 [15] = assay: Induction of mitochondrial membrane potential loss in human MDA-MB-231 cells assessed as generation of ROS at 2.5 uM measured after 48 hrs by carboxy […] stain based flow cytometry assay relative to control; assay type: functional, cell-based
Summary of the method: as §3

HUVEC [16] = assay: Antimigratory activity against human HUVEC cells assessed as inhibition of cell invasion measured by inverted fluorescence microscope based transwell assay; assay type: functional; settings: dose 2.5-5 µM
Summary of the method: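 A Boyden chamber (transwell) invasion assay used HUVECs passing through Matrigel and a membrane barrier. Treatment was 2.5 and 5 µM, with a reference VEGFR-2 inhibitor as standard. Invaded cells on the bottom side were compared with untreated control.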

MDA-MB-231 [17] = assay: Induction of mitochondrial membrane potential loss in human MDA-MB-231 cells assessed as increase in depolarised cells measured after 48 hrs by JC-1 stain based flow cytometry assay relative to control; assay type: functional, cell-based; settings: dose 2.5-5 µM
Summary of the method: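 MDA-MB-231 cells were treated at 2.5 and 5 µM and stained with JC-1. Depolarised mitochondria were scored by green monomer signal and healthy mitochondria by red J-aggregates, against control.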

MDA-MB-231 [18] = assay: Induction of apoptosis in human MDA-MB-231 cells assessed as late apoptotic cells at 2.5 uM measured after 48 hrs by Annexin V-FITC/Propidium iodide stain based flow cytometry assay (reference value: 1.2%); assay type: functional

| SMILES | IC50 (HepG2) [µM] | IC50 (A549) [µM] | IC50 (MDA-MB-231 [1]) [µM] | IC50 (PC-3) [µM] | other results |
| --- | --- | --- | --- | --- | --- |
| Cc1cc(Cl)ccc1NC(=O)Nc1nc(NC2CC2)cc(Sc2c[nH]c3ccccc23)n1 | 9.74 | 31.5 | 14.6 | 11.1 |  |
| CNC(=O)c1cc(Oc2ccc(NC(=O)Nc3ccc(Cl)c(C(F)(F)F)c3)cc2)ccn1 [SORAFENIB] | 5.78 |  | 11.8 | 9.77 | inhibition (MDA-MB-231 [3]): Active; inhibition (MDA-MB-231 [9]): Active; inhibition (HUVEC [12]): Dose-dependent effect; inhibition (HUVEC [16]): Dose-dependent effect |
| COc1ccc(NC(=O)Nc2nc(Sc3c[nH]c4ccccc34)cc(N3CCCC3)n2)cc1 | 20.3 | 11.8 | 13.1 | 21.5 |  |
| COc1ccc(NC(=O)Nc2nc(Sc3c[nH]c4ccccc34)cc(N3CCCCC3)n2)cc1 | 17.1 | 13.5 | 7.26 | 17.4 |  |
| O=C(Nc1ccc(Cl)cc1)Nc1nc(Sc2c[nH]c3ccccc23)cc(N2CCCCC2)n1 | 14.8 | 18.6 | 10.1 | 42.5 |  |
| O=C(Nc1ccccc1)Nc1nc(Nc2ccc(Cl)cc2)cc(Sc2c[nH]c3ccccc23)n1 | 12.6 | 48.4 | 10.3 | 32.3 |  |
| Cc1cc(Cl)ccc1NC(=O)Nc1nc(Nc2ccccc2)cc(Sc2c[nH]c3ccccc23)n1 | 8.37 | > 50 | 17.1 | 41.9 |  |
| Cc1ccc(C)c(NC(=O)Nc2nc(Sc3c[nH]c4ccccc34)cc(N3CCCCC3)n2)c1 | 6.44 | 25.4 |  | > 50 | Activity (MDA-MB-231 [4]): Dose-dependent effect; Activity (MDA-MB-231 [6]): Dose-dependent effect; Activity (MDA-MB-231 [11]): Active; Activity (MDA-MB-231 [15]): Active; Activity (MDA-MB-231 [17]): Active |
| COc1cc(NC(=O)Nc2nc(Nc3cc(OC)cc(OC)c3)cc(Sc3c[nH]c4ccccc34)n2)cc(OC)c1 | 24.8 | > 50 | > 50 | 11.6 |  |
| COc1ccc(NC(=O)Nc2nc(Nc3cc(OC)cc(OC)c3)cc(Sc3c[nH]c4ccccc34)n2)cc1 | 17.4 | > 50 | 9.46 | 15.1 |  |
| Cc1cc(Cl)ccc1NC(=O)Nc1nc(Sc2c[nH]c3ccccc23)cc(N2CCCC2)n1 | 7.15 | 8.93 | 9.44 | 12.9 |  |
| O=C(Nc1ccc(Cl)cc1)Nc1nc(Sc2c[nH]c3ccccc23)cc(N2CCOCC2)n1 | 22.5 | 21.8 | 6.93 | 28.4 |  |
| O=C(Nc1ccccc1)Nc1nc(NC2CC2)cc(Sc2c[nH]c3ccccc23)n1 | 14.3 | > 50 | 7.86 | 17.5 |  |
| Cc1ccc(NC(=O)Nc2nc(Nc3ccccc3)cc(Sc3c[nH]c4ccccc34)n2)cc1 | 14.9 | 23.4 | 13.4 | 18.4 |  |
| Cc1cc(Cl)ccc1NC(=O)Nc1nc(Sc2c[nH]c3ccccc23)cc(N2CCOCC2)n1 | 8.26 | > 50 | 8.65 | 33.8 |  |
| COc1ccc(NC(=O)Nc2nc(Sc3c[nH]c4ccccc34)cc(N3CCOCC3)n2)cc1 | 10.3 | 33.4 | 7.94 | 12.5 |  |

The next lines start with results.

| IC50 (HepG2) [µM] | IC50 (A549) [µM] | IC50 (MDA-MB-231 [1]) [µM] | IC50 (PC-3) [µM] | SMILES | other results |
| --- | --- | --- | --- | --- | --- |
| 7.14 | 26.1 | 12.1 | 14.1 | O=C(Nc1ccccc1)Nc1nc(Sc2c[nH]c3ccccc23)cc(N2CCOCC2)n1 |  |
| 7.64 | > 50 | 34.7 | 19.8 | Cc1cc(Cl)ccc1NC(=O)Nc1nc(Sc2c[nH]c3ccccc23)cc(N2CCN(c3ccccn3)CC2)n1 |  |
| 7.87 | 6.41 |  | 10.4 | O=C(Nc1ccc(Cl)cc1)Nc1nc(Sc2c[nH]c3ccccc23)cc(N2CCCC2)n1 | Activity (MDA-MB-231 [2]): 0.5%; inhibition (MDA-MB-231 [3]): Active; Activity (MDA-MB-231 [4]): Dose-dependent effect; viability at 2.5 µM (MDA-MB-231 [5]): 76.2%; Activity (MDA-MB-231 [6]): Dose-dependent effect; Activity (MDA-MB-231 [7]): 11.2%; viability at 5 µM (MDA-MB-231 [8]): 51.4%; inhibition (MDA-MB-231 [9]): Active; Activity (MDA-MB-231 [10]): 0.9%; Activity (MDA-MB-231 [11]): Active; inhibition (HUVEC [12]): Dose-dependent effect; Activity (MDA-MB-231 [13]): 19.4%; Activity (MDA-MB-231 [14]): 36.6%; Activity (MDA-MB-231 [15]): Active; inhibition (HUVEC [16]): Dose-dependent effect; Activity (MDA-MB-231 [17]): Active; Activity (MDA-MB-231 [18]): 3.8% |
| 16.4 | > 50 | 19 | 17.3 | Cc1ccc(C)c(NC(=O)Nc2nc(Sc3c[nH]c4ccccc34)cc(N3CCN(Cc4ccccc4)CC3)n2)c1 |  |
| 8.16 | > 50 | 10.2 | 42.5 | O=C(Nc1ccccc1)Nc1nc(Sc2c[nH]c3ccccc23)cc(N2CCN(Cc3ccccc3)CC2)n1 |  |
| 11.7 | > 50 | 22.1 | 22.4 | Cc1cc(Cl)ccc1NC(=O)Nc1nc(Sc2c[nH]c3ccccc23)cc(N2CCN(Cc3ccccc3)CC2)n1 |  |
| 11.4 | 21.2 | 7.89 | 14.9 | O=C(Nc1ccccc1)Nc1nc(Sc2c[nH]c3ccccc23)cc(N2CCCC2)n1 |  |
| 11.4 | > 50 | 28.4 | 33.4 | COc1ccc(NC(=O)Nc2nc(Sc3c[nH]c4ccccc34)cc(N3CCN(c4ccccn4)CC3)n2)cc1 |  |
| 20.9 | 33.1 | 8.13 | 12.1 | O=C(Nc1ccccc1)Nc1nc(Sc2c[nH]c3ccccc23)cc(N2CCCCC2)n1 |  |
| 14.4 | > 50 | 35.9 | 26.4 | O=C(Nc1ccccc1)Nc1nc(Nc2ccccc2)cc(Sc2c[nH]c3ccccc23)n1 |  |
| 8.93 | 30.2 | 19.5 | 21.6 | O=C(Nc1ccccc1)Nc1nc(Sc2c[nH]c3ccccc23)cc(N2CCN(c3ccccn3)CC2)n1 |  |
| 21.4 | 42.3 | 8.92 | 16.7 | COc1ccc(NC(=O)Nc2nc(Sc3c[nH]c4ccccc34)cc(N3CCN(Cc4ccccc4)CC3)n2)cc1 |  |
